According to ChEMBL document CHEMBL4339195, “Di-aryl Sulfonamide Motif Adds π-Stacking Bulk in Negative Allosteric Modulators of the NMDA Receptor” (ACS Med Chem Lett, 2019):

Columns and labels:
[1] = target: Glutamate NMDA receptor; Grin1/Grin2a (Rattus norvegicus) (UniProt P35439+Q00959); assay: Negative allosteric modulation of recombinant rat GluN1/GluN2A expressed in Xenopus laevis oocytes assessed as residual glutamate/glycine-induced current response at 30 uM at -40 mV holding potential by two-electrode voltage clamp method relative to glutamate/glycine
[2] = target: T1, 5-hydroxytryptamine receptor 3A (Rattus norvegicus) (UniProt P35563); assay: Negative allosteric modulation of rat 5HT3A expressed in Xenopus laevis oocytes assessed as inhibition of serotonin-induced current response at 30 uM at -40 mV holding potential by two-electrode voltage clamp method relative to serotonin alone; format: cell-based
T1 sequence (whole entry): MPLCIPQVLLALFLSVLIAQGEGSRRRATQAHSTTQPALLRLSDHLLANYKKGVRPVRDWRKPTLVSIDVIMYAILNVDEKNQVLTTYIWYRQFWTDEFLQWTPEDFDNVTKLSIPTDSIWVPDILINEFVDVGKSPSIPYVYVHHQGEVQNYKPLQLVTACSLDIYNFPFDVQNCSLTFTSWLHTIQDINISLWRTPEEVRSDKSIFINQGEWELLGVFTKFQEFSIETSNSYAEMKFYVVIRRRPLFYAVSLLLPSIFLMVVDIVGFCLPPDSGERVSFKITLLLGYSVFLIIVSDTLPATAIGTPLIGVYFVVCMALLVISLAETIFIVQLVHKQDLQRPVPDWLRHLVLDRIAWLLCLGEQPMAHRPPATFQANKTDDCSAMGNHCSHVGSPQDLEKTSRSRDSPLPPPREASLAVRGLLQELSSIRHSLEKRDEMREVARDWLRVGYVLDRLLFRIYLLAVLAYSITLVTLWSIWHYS
Summary of the method: (§1)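 Oocyte two-electrode voltage clamp at -40 mV holding. Test compound co-applied with agonist; response given as percent of the mean of control and recovery currents to agonist alone. Agonists: 100 µM glutamate (AMPA, kainate), 100 µM GABA (GABA receptors), 100 µM glycine (glycine receptor), 100 µM serotonin (5-HT3A), 9 µM ATP (P2X), 1 µM acetylcholine (nicotinic).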

[3] = system: Glutamate receptor 4 (Homo sapiens), P48058 [L505Y]; assay: Negative allosteric modulation of human GluA4 L505Y mutant expressed in Xenopus laevis oocytes assessed as inhibition of glutamate-induced current response at 30 uM at -40 mV holding potential by two-electrode voltage clamp method relative to glutamate alone; format: cell-based
Sequence of Glutamate receptor 4 (Homo sapiens), P48058 [L505Y] (P48058 whole entry L505Y): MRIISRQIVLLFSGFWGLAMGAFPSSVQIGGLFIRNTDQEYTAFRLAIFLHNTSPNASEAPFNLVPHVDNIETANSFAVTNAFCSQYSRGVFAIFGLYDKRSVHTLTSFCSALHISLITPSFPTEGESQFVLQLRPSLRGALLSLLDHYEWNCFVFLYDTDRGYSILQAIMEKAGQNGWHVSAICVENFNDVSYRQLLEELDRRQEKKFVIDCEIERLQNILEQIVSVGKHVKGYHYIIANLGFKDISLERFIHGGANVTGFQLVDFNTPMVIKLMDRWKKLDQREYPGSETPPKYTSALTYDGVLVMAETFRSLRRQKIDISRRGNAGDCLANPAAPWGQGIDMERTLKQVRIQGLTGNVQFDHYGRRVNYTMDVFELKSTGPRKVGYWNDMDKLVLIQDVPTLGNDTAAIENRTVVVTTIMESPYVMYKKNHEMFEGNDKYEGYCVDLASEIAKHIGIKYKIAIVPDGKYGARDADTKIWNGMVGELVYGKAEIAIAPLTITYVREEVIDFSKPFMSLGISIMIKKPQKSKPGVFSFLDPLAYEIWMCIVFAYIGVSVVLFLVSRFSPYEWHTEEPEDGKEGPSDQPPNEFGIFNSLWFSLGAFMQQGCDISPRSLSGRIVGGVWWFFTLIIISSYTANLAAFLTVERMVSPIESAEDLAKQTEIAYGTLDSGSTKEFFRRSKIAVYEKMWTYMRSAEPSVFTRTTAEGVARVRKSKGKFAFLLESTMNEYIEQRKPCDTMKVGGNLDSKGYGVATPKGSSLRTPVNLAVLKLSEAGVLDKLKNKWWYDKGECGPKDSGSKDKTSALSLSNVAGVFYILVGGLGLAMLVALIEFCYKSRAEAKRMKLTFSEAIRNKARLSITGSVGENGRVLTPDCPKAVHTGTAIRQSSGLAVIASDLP
Summary of the method: as §1

Rattus norvegicus [4] = organism: Rattus norvegicus; assay: Negative allosteric modulation of rat GABAA alpha1beta2gamma2S expressed in Xenopus laevis oocytes assessed as inhibition of GABA-induced current response at 30 uM at -40 mV holding potential by two-electrode voltage clamp method relative to GABA alone; format: cell-based
Summary of the method: as §1

[5] = target: T2, Glycine receptor subunit alpha-1 (Rattus norvegicus) (UniProt P07727); assay: Negative allosteric modulation of rat glycine alpha1 expressed in Xenopus laevis oocytes assessed as inhibition of glycine-induced current response at 30 uM at -40 mV holding potential by two-electrode voltage clamp method relative to glycine alone; format: cell-based
T2 sequence (whole entry): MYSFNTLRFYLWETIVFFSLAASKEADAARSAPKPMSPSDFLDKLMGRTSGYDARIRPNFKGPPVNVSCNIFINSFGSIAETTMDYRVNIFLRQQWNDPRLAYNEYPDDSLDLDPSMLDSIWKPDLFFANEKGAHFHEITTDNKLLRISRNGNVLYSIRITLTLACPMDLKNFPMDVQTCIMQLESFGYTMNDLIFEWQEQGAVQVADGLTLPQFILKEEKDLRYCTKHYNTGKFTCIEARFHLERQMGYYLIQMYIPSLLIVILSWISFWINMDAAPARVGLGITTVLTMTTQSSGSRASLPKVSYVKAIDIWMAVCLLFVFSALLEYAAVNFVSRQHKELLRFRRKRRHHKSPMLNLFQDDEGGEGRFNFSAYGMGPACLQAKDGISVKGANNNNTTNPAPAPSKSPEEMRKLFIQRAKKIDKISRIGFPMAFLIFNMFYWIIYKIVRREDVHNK
Summary of the method: as §1

[6] = target: T3, Glutamate NMDA receptor; Grin1/Grin2c (Rattus norvegicus) (UniProt P35439+Q00961); assay: Negative allosteric modulation of recombinant rat GluN1/GluN2C expressed in Xenopus laevis oocytes assessed as inhibition of glutamate/glycine-induced current response at 30 uM at -40 mV holding potential by two-electrode voltage clamp method relative to glutamate/glycine; format: cell-based; details: values are per cent of control
Summary of the method: (§2)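 Oocytes recorded while the drug is co-applied with a maximally effective 100 µM glutamate plus 30 µM glycine. Response is expressed as percent of the glutamate/glycine control. IC50 comes from a Hill fit to the average composite concentration-response curve. 8-16 oocytes from 2-3 frogs per compound and receptor.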

Rattus norvegicus [7] = organism: Rattus norvegicus; assay: Negative allosteric modulation of rat GABAA rho expressed in Xenopus laevis oocytes assessed as inhibition of GABA-induced current response at 30 uM at -40 mV holding potential by two-electrode voltage clamp method relative to GABA alone; format: cell-based
Summary of the method: as §1

[8] = target: T3, Glutamate NMDA receptor; Grin1/Grin2c (Rattus norvegicus); assay: Potency index, ratio of NP11999 IC50 to test compound IC50 for negative allosteric modulation of recombinant rat GluN1/GluN2C expressed in Xenopus laevis oocytes assessed as inhibition of glutamate/glycine-induced current response; format: cell-based
[9] = target: T4, Ionotropic glutamate receptor NMDA 1/2D (Rattus norvegicus) (UniProt P35439+Q62645); assay: Negative allosteric modulation of recombinant rat GluN1/GluN2D expressed in Xenopus laevis oocytes assessed as inhibition of glutamate/glycine-induced current response at 30 uM at -40 mV holding potential by two-electrode voltage clamp method relative to glutamate/glycine; format: cell-based; details: values are per cent of control
Summary of the method: as §2

[10] = system: Glutamate receptor 3 (Homo sapiens), P42263 [L513Y]; assay: Negative allosteric modulation of human GluA3 L513Y mutant expressed in Xenopus laevis oocytes assessed as inhibition of glutamate-induced current response at 30 uM at -40 mV holding potential by two-electrode voltage clamp method relative to glutamate alone; format: cell-based
Sequence of Glutamate receptor 3 (Homo sapiens), P42263 [L513Y] (P42263 whole entry L513Y): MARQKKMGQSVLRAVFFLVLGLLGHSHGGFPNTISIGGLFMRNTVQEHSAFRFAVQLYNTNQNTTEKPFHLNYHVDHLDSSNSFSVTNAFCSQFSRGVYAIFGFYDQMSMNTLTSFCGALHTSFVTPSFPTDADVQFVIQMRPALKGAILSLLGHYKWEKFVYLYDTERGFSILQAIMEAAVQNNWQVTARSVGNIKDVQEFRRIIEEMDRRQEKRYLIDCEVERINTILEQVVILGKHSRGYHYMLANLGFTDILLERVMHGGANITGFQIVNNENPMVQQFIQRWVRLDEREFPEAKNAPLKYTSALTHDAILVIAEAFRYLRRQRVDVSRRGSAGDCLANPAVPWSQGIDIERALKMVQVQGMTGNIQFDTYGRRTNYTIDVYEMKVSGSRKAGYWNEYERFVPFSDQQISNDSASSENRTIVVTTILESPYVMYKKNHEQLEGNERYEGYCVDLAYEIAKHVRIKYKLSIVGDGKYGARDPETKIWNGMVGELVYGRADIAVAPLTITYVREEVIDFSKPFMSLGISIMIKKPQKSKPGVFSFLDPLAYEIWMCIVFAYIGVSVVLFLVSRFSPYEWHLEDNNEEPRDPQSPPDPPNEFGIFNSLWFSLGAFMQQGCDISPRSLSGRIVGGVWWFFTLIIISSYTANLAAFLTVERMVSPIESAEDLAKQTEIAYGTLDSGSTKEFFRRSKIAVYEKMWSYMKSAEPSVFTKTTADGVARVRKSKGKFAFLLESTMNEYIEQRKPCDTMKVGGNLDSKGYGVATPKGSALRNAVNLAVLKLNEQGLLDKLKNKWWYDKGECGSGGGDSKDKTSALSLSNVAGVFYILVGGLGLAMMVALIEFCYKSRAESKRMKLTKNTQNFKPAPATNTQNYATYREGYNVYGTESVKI
Summary of the method: as §1

[11] = target: Glutamate NMDA receptor; Grin1/Grin2b (Rattus norvegicus) (UniProt P35439+Q00960); assay: Negative allosteric modulation of recombinant rat GluN1/GluN2B expressed in Xenopus laevis oocytes assessed as inhibition of glutamate/glycine-induced current response at 30 uM at -40 mV holding potential by two-electrode voltage clamp method relative to glutamate/glycine; format: cell-based
Summary of the method: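 Oocyte voltage clamp at -40 mV. Drug co-applied with 100 µM glutamate plus 30 µM glycine; response given as percent of the average of control and recovery currents to agonist alone.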

[12] = target: T4, Ionotropic glutamate receptor NMDA 1/2D (Rattus norvegicus); assay: Negative allosteric modulation of recombinant rat GluN1/GluN2D expressed in Xenopus laevis oocytes assessed as inhibition of glutamate/glycine-induced current response at saturated concentration at -40 mV holding potential by two-electrode voltage clamp method relative to glutamate/glycine; format: cell-based
Summary of the method: (§3)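 Hill fit of the composite concentration-response curve in oocytes, with agonist 100 µM glutamate plus 30 µM glycine. Residual response in saturating compound is either fixed at 0 or fitted. 8-16 oocytes from 2-3 frogs.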

[13] = target: T3, Glutamate NMDA receptor; Grin1/Grin2c (Rattus norvegicus); assay: Negative allosteric modulation of recombinant rat GluN1/GluN2C expressed in Xenopus laevis oocytes assessed as inhibition of glutamate/glycine-induced current response at saturated concentration at -40 mV holding potential by two-electrode voltage clamp method relative to glutamate/glycine; format: cell-based
Summary of the method: as §3

CCN(CC)C(=O)Oc1ccc(C(=O)Nc2cccc(CCNS(=O)(=O)c3ccccc3)c2)cc1
residual activity [1]: 85% | inhibition [2]: 20% | inhibition [3]: 86% | inhibition (Rattus norvegicus [4]): 90% | inhibition [5]: 30% | residual activity [6]: 9% | inhibition (Rattus norvegicus [7]): 98% | Ratio IC50 [8]: < 6 | residual activity [9]: 8.9 to 9% | inhibition [10]: 86% | inhibition [11]: 24% | inhibition [12]: 0% | inhibition [13]: 0%
